# Published values collected from several papers.
# Lines come from different studies, so protocols differ.
# DRD1: D(1A) dopamine receptor (DRD1, Homo sapiens, UniProt P21728)
# Tyrosine-protein phosphatase YopH: Tyrosine-protein phosphatase YopH (Yersinia enterocolitica, UniProt P15273)
SMILES,target,test,setting,measurement,result
O=C(O)c1cc(-c2ccc([C@H]3C[C@H]4C[C@@H]3NC4=O)cc2)c2ccc(-c3ccc(C(F)(F)F)cc3)cc2c1,DRD1,"cell-free assay, radioligand",,Ki,1.4 to 2.2 µM
C[C@H](N)Cc1ccccc1,"Neuronal acetylcholine receptor subunit alpha-7 (Chrna7, Mus musculus, UniProt P49582)","ligand displacement, radioligand",cell membranes,Ki,49.7 µM
CC(C)CCC[C@@H](C)[C@H]1CC[C@H]2[C@@H]3CC=C4C[C@@H](O)CC[C@]4(C)[C@H]3CC[C@]12C,"hly (Listeria monocytogenes, UniProt P13128)",binding,pH 5.5,Kd,0.296 µM
NNC(=O)c1ccncc1,"Adenosylmethionine-8-amino-7-oxononanoate aminotransferase (Mycobacterium tuberculosis, UniProt P9WQ81)","enzyme activity, inhibitor",,Ki,> 100 µM
O=C(O)c1cc(-c2ccc([C@@H]3C[C@@H]4C[C@H]3CN4)cc2)c2ccc(-c3ccc(C(F)(F)F)cc3)cc2c1,DRD1,"cell-free assay, radioligand",,Ki,1.4 to 2.2 µM
[Na+].[Na+].[Na+].[O]=[V]([O-])([O-])[O-],Tyrosine-protein phosphatase YopH,"enzyme activity, inhibitor",,Ki,1.58 µM
CNC(C)C(=O)c1ccccc1 (racemic),"Sodium-dependent serotonin transporter (SLC6A4, Homo sapiens, UniProt P31645)","calcium signal, agonist, fluorescence",,EC50,24.8 µM
CN(C)c1ccc(/C=C/c2cc(/C=C/c3ccc(N(C)C)cc3)n3n[n+](C)nc3n2)cc1,Tyrosine-protein phosphatase YopH,"enzyme activity, inhibitor",,IC50,4.44 µM
CC=C1[C@H]2C=C(C)C[C@]1(N)c1cc(O)c(=O)[nH]c1C2,"Cholinesterase (BCHE, Equus caballus, UniProt P81908)","enzyme activity, inhibitor, Ellman",,IC50,155 µM
